Furin inhibitor: human furin inhibition; P09958; purified furin, fluorogenic substrate cleavage; inhibition, % at 20 µM or 30 µM; 220,000 tested, 0.061% active; AID 463115; in the data active = inhibition above about 25%
FXIIa inh: blocks human coagulation factor XIIa protease activity. P00748. purified FXIIa, Boc-QGR-AMC fluorogenic substrate, 2 h. inhibition, % at 5 µM. 220,000 tested, 0.3% active. AID 800; in the data active = inhibition above about 40%;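 also: 0% = enzyme with no compound and 100% = blank without enzyme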
Thrombin inh: blocks human thrombin protease activity; 220,000 tested, 0.26% active; AID 1046; alpha-thrombin, Boc-VPR-AMC fluorogenic substrate cleavage; inhibition, % at 5 µM; P00734;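 active = inhibition at or above 40%; inactive = inhibition below 40%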;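 also: 0% = enzyme with no compound and 100% = wells without enzyme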
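Material: human alpha-thrombin protein. Incubation: reaction at ambient temperature. Technique: fluorescence of released AMC, ex 355 nm, em 460 nm. Control set: no-compound enzyme wells and no-enzyme blanks. Also added: Boc-VPR-AMC substrate, 15 µM final. Buffer or medium: pH 7.5 Tris (50 mM) with NaCl 150 mM, Tween 20 0.05%.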
Biofilm kill mix: mixtures killing C. albicans biofilm; 120,000 tested, 0.02% active; inhibition, % at 7.6 µM; C. albicans biofilm persisters + clotrimazole, fluorescence viability; primary screen in compound mixtures of four per well;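 also: compounds exposed to preformed 24 h biofilms for 48 h; 0% = untreated biofilm control and 100% = clotrimazole plus chlorhexidine kill blank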
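Incubation: 24 h biofilm formation, then 48 h compound exposure, 37 °C | Material: C. albicans biofilms | Buffer or medium: RPMI/MOPS medium, pH 7.0 | Measured by: 2-h Alamar Blue fluorescence, 535/590 nm excitation/emission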
KLK5 inh: kallikrein 5 (human) inhibition. 210,000 tested, 0.59% active. recombinant hK5, fluorogenic AMC substrate cleavage. AID 873. inhibition, % at 5 µM;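 active = inhibition of 40% or more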;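 also: 0% = enzyme controls without compound and 100% = no-enzyme blanks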
Target sequence (Q9Y337 67-293 limits assumed): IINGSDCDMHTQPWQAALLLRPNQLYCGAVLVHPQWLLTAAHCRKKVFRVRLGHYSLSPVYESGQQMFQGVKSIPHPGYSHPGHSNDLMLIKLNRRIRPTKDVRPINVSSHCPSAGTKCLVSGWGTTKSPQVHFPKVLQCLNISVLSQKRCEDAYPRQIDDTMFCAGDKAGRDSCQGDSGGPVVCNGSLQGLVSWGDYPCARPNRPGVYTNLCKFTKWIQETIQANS
FXIa inh 1536: blocks human coagulation factor XIa protease activity; purified FXIa, Boc-Glu-Ala-Arg-AMC fluorogenic substrate; inhibition, % at 5 µM; 220,000 tested, 0.14% active;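 active = inhibition of at least 40%; inactive = inhibition below 40%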;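 also: fluorescence of freed AMC excited at 355 nm; 0% = enzyme without compound and 100% = no enzyme blank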
An asterisk follows results filed as active; x = no result given. Hits are enriched below; roughly 1.1% of the tested compounds scored in any of these assays.

SMILES	Furin inhibitor	FXIIa inh	Thrombin inh	Biofilm kill mix	KLK5 inh	FXIa inh 1536
COc1ccc(S(=O)(=O)NC(C)C(=O)Nc2ccccc2F)cc1 (centres undefined)	-19	-1	-3	x	-25	-1
O=C(CNc1n[nH]c(=O)[nH]c1=O)N/N=C/C1CC=CCC1 (centres undefined)	-6	8	-4	17	2	1
Cc1cc2ncn(S(=O)(=O)N3CCCCC3)c2cc1C	-19	12	0	x	4	-1
Cc1cc(C(=O)CSc2nnnn2C)c(C)n1-c1cccc(F)c1	-12	23	49*	x	34	14
CCOC(=O)/C(=N\Nc1cccc(C(F)(F)F)c1)N(CCOC)CCOC	0	16	10	x	2	2
Cc1c(-c2cccs2)[n+](=O)c2c(n1[O-])CCC2	-18	34	40*	x	60*	17
CCc1ccc(C(=O)COC(=O)c2cccc(N3C(=O)c4c(C)nc5ccccc5c4C3=O)c2)cc1	-12	17	9	x	51*	0
O=C(CSc1ncnc2c1oc1ccccc12)Nc1ccccc1C(F)(F)F	-25	18	24	x	47*	17
Cc1ccc(NC(=S)NCCN2CCOCC2)cc1F	-20	3	-7	18	3	-1
Cc1ccc(S(=O)(=O)NC2(C(F)(F)F)NC(=O)N(C)C2=O)cc1 (centres undefined)	-18	22	14	x	67*	7
CCOC(=O)c1cc(NC(=O)CC(C)(C)CC(=O)O)ccc1N1CCCCC1	-12	3	-8	25	1	0
O=C(OCn1ncc(Cl)c(Cl)c1=O)c1ccc(F)cc1	-18	-12	-1	x	2	-1
O=C(N/N=C/c1cc([N+](=O)[O-])ccc1O)c1cccc2cc[nH]c12	10	19	13	10	60*	-9
O=C(NNC1=NCCCCC1)Nc1ccc(Cl)cc1	-39	8	0	15	2	10
COc1cc(C(=O)N2CCN(Cc3ccccc3C(F)(F)F)CC2)cc(OC)c1OC	-21	13	-4	x	0	8
Cc1ccc(-c2nnc3cccc(Cl)n23)cc1	-30	8	-2	7	x	0
CCC(=O)n1nc(-c2ccc(Cl)cc2)nc1NCc1ccccc1	0	14	71*	x	-9	4
Cc1cc(C)c(C#N)c(SCc2ccc([N+](=O)[O-])cc2)n1	-7	41*	10	26	23	10
CCOC(=O)Cn1c(=NC(=O)C2CC2)sc2c(C)cc(C)cc21	0	29	17	25	41*	28
Cc1nn(-c2cc(Cl)ccc2Cl)c(C)c1C(=O)O	-28	10	-3	4	1	-2
O=C(Nc1ccc(F)cc1)/C(Cl)=C/c1ccccc1	-16	-2	3	9	-12	-3
Clc1cccc(-c2nc(NCCCN3CCOCC3)c3ccccc3n2)c1	-19	7	-7	19	x	0
CC(=O)c1c(C)[nH]c(C(=O)CSc2nnc(C)s2)c1C	-13	25	40	5	52*	28
COc1cc(C=O)ccc1Oc1nc(Nc2ccc(F)cc2F)nc(N2CCOCC2)n1	1	34	10	7	63*	27
Cc1c(/C(O)=C2/C(=O)C(=O)N(CCN3CCOCC3)C2c2cccs2)cnn1-c1ccccc1 (centres undefined)	8	105*	22	x	32	10
SMILES	Furin inhibitor	FXIIa inh	Thrombin inh	Biofilm kill mix	KLK5 inh	FXIa inh 1536
CCc1cccc(CC)c1NC(=O)c1ccccc1	-18	11	-2	11	1	-1
CCOC(=O)C1=C2NC(=O)c3ccccc3N2C(=O)C1	-25	0	-23	12	-6	-10
COc1cc(-c2nnco2)cc(OC)c1OC	-5	47*	-2	24	38	34
Cc1cccc(NC(=O)CSc2nc(C)c(Cc3ccccc3)c(=O)[nH]2)c1C	-7	8	0	14	x	0
O=C(CSc1nnc(-c2ccccc2)c(-c2ccccc2)n1)Nc1ccc(Br)cn1	-8	28	62*	-7	2	23
O=C(NNC(=O)c1c(F)cccc1F)c1ccccc1-n1cccc1	-23	5	-6	21	-1	0
C=CCn1c(SCc2ccc(OC)cc2)nnc1-c1cccnc1	-17	8	22	x	50*	3
COCC(=O)n1nc(-c2ccccc2)nc1NCc1cccs1	-19	11	86*	20	6	3
Cc1cc(NC(=O)CCN2C(=O)/C(=C/c3ccccc3F)SC2=S)no1	-12	95*	-8	5	-1	2
O=S(=O)(c1ccc2ccccc2c1)N1C=CC(C(F)(F)F)=NCC1	-4	0	-2	x	3	-8
CC(C)(C)c1ccc(C(=O)CSc2nc3ccccc3c(=O)[nH]2)cc1	-9	10	14	x	40*	14
O=C(NNc1c(Cl)cc(Cl)cc1Cl)c1n[nH]c(=O)c2ccccc12	-1	74*	28	10	36	21
CCOC(=O)C1(Cc2ccccc2)CCCN(C2CCCC2)C1 (centres undefined)	-18	9	-2	13	5	0
O=C(NCCN=C1NS(=O)(=O)c2ccccc21)c1ccco1	-21	-3	12	x	74*	1
Cc1c(Cl)cnc(NC(=O)COC(=O)c2ccc3c(c2)OCO3)c1Cl	-7	13	27	9	41*	10
O=c1[nH][nH]c2ccccc2c1=O	-18	11	1	7	1	3
Cc1cc(-c2n[nH]c(=S)n2/N=C/c2ccc(Cl)c([N+](=O)[O-])c2)n[nH]1	-23	4	-9	1	-7	4
COc1ccc(OC)c(CN2CCN(C(=O)c3cccs3)CC2)c1	-22	8	-1	x	5	1
COc1ccc2c(c1)nc(NCCCO)n2Cc1ccccc1	-27	9	1	15	1	-3
Cc1cccc(CN2CCN(CC(=O)N3CCCC3)C2=O)c1	-17	8	3	x	-17	43*
CCOC(=O)C(Sc1cc(-c2ccccc2)nc2ncnn12)C(C)=O (centres undefined)	-2	3	-6	11	-1	-3
COc1ccc(C(=O)c2coc3ccc(O)c(CN4CCCCC4)c23)cc1	-23	10	13	x	48*	4
CC(=O)c1ccc2c(c1)N(C)c1ccccc1S2	-5	21	17	7	41*	16
N#Cc1ccsc1NC(=O)CN(Cc1ccccc1)Cc1ccccc1	-1	10	-5	15	4	43*

Screens as filed in PubChem BioAssay.
